Broadly, the Ki is the equilibrium dissociation constant of an inhibitor or competing ligand from its target. As a reminder, the pKi is −log10 of the Ki, conventionally taken in molar units.

Test [1] has as its target T1, Adenosine receptor A2b (Homo sapiens, UniProt P29275).
T1 sequence (P29275 whole entry): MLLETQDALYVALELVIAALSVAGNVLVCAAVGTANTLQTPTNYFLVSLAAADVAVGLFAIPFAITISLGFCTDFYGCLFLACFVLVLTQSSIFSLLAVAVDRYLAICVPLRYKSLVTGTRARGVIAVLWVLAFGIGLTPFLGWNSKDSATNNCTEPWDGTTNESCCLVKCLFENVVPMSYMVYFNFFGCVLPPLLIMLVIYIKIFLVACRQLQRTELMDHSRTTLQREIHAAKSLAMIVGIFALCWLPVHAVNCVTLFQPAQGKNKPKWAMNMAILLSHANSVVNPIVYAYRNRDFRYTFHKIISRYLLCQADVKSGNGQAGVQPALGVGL
The experiment in a line: Displacement of [3H]DPCPX from human adenosine A2B receptor expressed in HEK293 cells. It counts as cell-based. Conditions: for Ki: read-out: Log Ki (converted); for pKi: read-out: Ki. For orientation: In a radioligand displacement assay an active substance lowers the binding of a labelled ligand.

Test [2] deals with Adenosine receptor A2a (Homo sapiens, UniProt P29274). The test can be described thus: Displacement of [3H]ZM-241385 from human adenosine A2A receptor expressed in CHO cells. It counts as cell-based. In a few lines:
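Competition binding at cloned human receptors: [3H]DPCPX for A1 and A2B, [3H]ZM241385 for A2A, [3H]NECA for A3. Screening compounds are reported as % radioligand displacement at one concentration. SEM below 10%.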

For test [3], the species on record is Homo sapiens. The experiment in a line: Selectivity index, ratio for human adenosine A2A receptor to human adenosine A2B receptor.

pKi: −log10 of the molar value. “And” between values parts separate entries of the source, which are not always exact repeats. Identical values can stand only once.

Adenosine receptor A2a, sequence (P29274 whole entry): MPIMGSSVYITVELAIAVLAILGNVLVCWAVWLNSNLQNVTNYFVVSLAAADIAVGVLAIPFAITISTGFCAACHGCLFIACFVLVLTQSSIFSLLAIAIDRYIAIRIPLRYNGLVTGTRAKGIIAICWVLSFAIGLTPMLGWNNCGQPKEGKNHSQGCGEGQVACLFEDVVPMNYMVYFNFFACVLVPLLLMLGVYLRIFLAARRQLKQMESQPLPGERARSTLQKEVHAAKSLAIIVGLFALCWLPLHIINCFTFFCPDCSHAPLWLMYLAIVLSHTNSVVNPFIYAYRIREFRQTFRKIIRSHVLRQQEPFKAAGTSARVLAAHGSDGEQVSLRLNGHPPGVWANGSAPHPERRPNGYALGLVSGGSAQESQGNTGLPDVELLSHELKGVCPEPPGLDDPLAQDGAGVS

On to `CCCn1c(=O)n(C)c(=O)c2[nH]c(-c3ccc(OCC(=O)N4CCC(c5ccc(OC)cc5)CC4)cc3)cc21`, for which the Ki in test [1] is 9.12 nM. Also, in test [2], the pKi is 6.40. Moreover, the Ratio in test [3] was 43.7.
Take `CCCn1c(=O)c2[nH]c(-c3ccc(OCC(=O)N4CCC(c5ccccc5)CC4)cc3)cc2n(CCC)c1=O`: the Ki in test [1] is 20.9 nM. In test [2], the pKi was 6.23. In addition, in test [3], the Ratio is 28.2.
Consider `CCCn1c(=O)c2[nH]c(-c3ccc(OCC(=O)N4CCC(c5ccccc5)(c5ccccc5)CC4)cc3)cc2n(CCC)c1=O`, for which the Ki in test [1] was 21.4 nM. This compound also showed a pKi in test [2] of 5.98. Moreover, the Ratio in test [3] came to 40.7.
As for `Cn1c(=O)c2[nH]c(-c3ccc(OC(C)(C)C(=O)N4CCN(c5ccccc5)CC4)cc3)cc2n(C)c1=O`, the Ki in test [1] is 31.6 nM. Also, in test [2], the pKi was 6.76. Moreover, the Ratio in test [3] was determined as 5.49.
In the case of `Cn1c(=O)c2[nH]c(-c3ccc(OCC(=O)N4CCC(c5ccccc5)CC4)cc3)cc2n(C)c1=O`, the Ki in test [1] is 12.3 nM. Moreover, the pKi in test [2] was 6.10. For the same compound, in test [3], the Ratio was 64.6.
As to `CCCn1c(=O)n(C)c(=O)c2[nH]c(-c3ccc(OC(C)(C)C(=O)N4CCN(c5ccccc5)CC4)cc3)cc21`, the Ki in test [1] is 4.17 nM. For the same compound, in test [2], the pKi is 6.25. Also, the Ratio in test [3] came to 135.
As to `CCCn1c(=O)n(C)c(=O)c2[nH]c(-c3ccc(OCC(=O)N4CCc5ccccc5C4)cc3)cc21`, in test [1], the Ki was 14.5 nM and 7.24 nM. For the same compound, the pKi in test [2] is 6.68 and 6.00.
Regarding `Cn1c(=O)c2[nH]c(-c3ccc(OCC(=O)N4CCN(c5ccc(O)cc5)CC4)cc3)cc2n(C)c1=O`, in test [1], the Ki was 27.5 nM. This compound also had a pKi in test [2] of 6.21. Further, in test [3], the Ratio turned out to be 22.
Turning to `Cn1c(=O)c2[nH]c(-c3ccc(OCC(=O)N4CCN(c5ccccn5)CC4)cc3)cc2n(C)c1=O`, the Ki in test [1] was 58.9 nM. In test [2], this compound had a pKi of 6.15. For the same compound, the Ratio in test [3] came to 12.
Turning to `Cn1c(=O)c2[nH]c(-c3ccc(OCC(=O)N4CCN(c5ccc(Cl)cc5)CC4)cc3)cc2n(C)c1=O`, in test [1], the Ki is 3.39 nM. Moreover, the pKi in test [2] is 6.40. In test [3], the Ratio is 117.
Regarding `Cn1c(=O)c2[nH]c(-c3ccc(OCC(=O)N4CCN(c5ccccc5Cl)CC4)cc3)cc2n(C)c1=O`, the Ki in test [1] is 6.31 nM. The pKi in test [2] was 6.45. Moreover, the Ratio in test [3] was determined as 56.
`COc1ccc(C2CCN(C(=O)COc3ccc(-c4cc5c([nH]4)c(=O)n(C)c(=O)n5C)cc3OC)CC2)cc1`: in test [1], the Ki is 30.9 nM. Further, the pKi in test [2] was 6.06. For the same compound, the Ratio in test [3] was found to be 28.2.
As to `Cc1ccc(N2CCN(C(=O)C(C)Oc3ccc(-c4cc5c([nH]4)c(=O)n(C)c(=O)n5C)cc3)CC2)cc1` (stereo not drawn), the pKi is 8.70 in test [1] and 6.41 in test [2]. For the same compound, the Ratio in test [3] was 213.
`CCCn1c(=O)c2[nH]c(-c3ccc(OC(C)C(=O)N4CCc5ccccc5C4)cc3)cc2n(CCC)c1=O` (stereo not drawn): the Ki in test [1] was 4.68 nM. In test [2], this compound had a pKi of 6.80. For the same compound, the Ratio in test [3] amounted to 33.9.
`CCCn1c(=O)c2[nH]c(-c3ccc(OCC(=O)N4CCc5ccccc5C4)cc3)cc2n(CCC)c1=O`: the Ki in test [1] was 2.29 nM. In test [2], this compound showed a negative logarithm of the Ki (pKi) of 7.03. Moreover, the Ratio in test [3] was found to be 40.7.
Regarding `CCCn1c(=O)n(C)c(=O)c2[nH]c(-c3ccc(OCC(=O)N4CCN(c5ccccc5Cl)CC4)cc3)cc21`, the Ki in test [1] was 14.8 nM. Also, the pKi in test [2] was 5.96. The Ratio in test [3] came to 74.1.
For `CCCn1c(=O)c2[nH]c(-c3ccc(OCC(=O)N4CCN(c5cccc(Cl)c5)CC4)cc3)cc2n(CCC)c1=O`, the pKi in test [1] was 8.82; in test [2], 6.94. For the same compound, the Ratio in test [3] was 75.9.
Turning to `COc1cc(-c2cc3c([nH]2)c(=O)n(C)c(=O)n3C)ccc1OCC(=O)N1CCc2ccccc2C1`, the Ki in test [1] was 170 nM. The pKi in test [2] was 5.17. Also, the Ratio in test [3] is 39.
For `CCCn1c(=O)n(C)c(=O)c2[nH]c(-c3ccc(OCC(=O)N4CCC(c5ccccc5)CC4)cc3)cc21`, the figures for the pKi in test [1] and in test [2] were 8.60 and 5.99, respectively. Also, the Ratio in test [3] was 398.
As to `CCCn1c(=O)c2[nH]c(-c3ccc(OCC(=O)N4CCN(C(c5ccccc5)c5ccccc5)CC4)cc3)cc2n(CCC)c1=O`, in test [1], the Ki was 51.3 nM. Moreover, in test [2], the pKi was 5.80. Besides, the Ratio in test [3] was found to be 30.9.
Regarding `O=C(COc1ccc(-c2cc3c([nH]2)c(=O)n(CC2CC2)c(=O)n3CC2CC2)cc1)N1CCc2ccccc2C1`, the Ki in test [1] was 9.55 nM. The compound further had a pKi in test [2] of 6.62. In addition, the Ratio in test [3] is 25.
`CCCn1c(=O)n(C)c(=O)c2[nH]c(-c3ccc(OCC(=O)N4CCC(c5ccccc5OC)CC4)cc3)cc21`: the Ki in test [1] was 6.17 nM. The pKi in test [2] is 6.39. The Ratio in test [3] was found to be 66.1.
In the case of `CCCn1c(=O)c2[nH]c(-c3ccc(OCC(=O)N4CCN(C(=O)OCc5ccccc5)CC4)cc3)cc2n(CCC)c1=O`, the Ki in test [1] was 38.9 nM. Moreover, the pKi in test [2] is 6.82. Also, the Ratio in test [3] amounted to 3.9.
As to `CCCn1c(=O)c2[nH]c(-c3ccc(OCC(=O)N4CCN(c5ccccc5Cl)CC4)cc3)cc2n(CCC)c1=O`, the Ki in test [1] is 6.92 nM. The same compound had a pKi in test [2] of 7.42. Further, the Ratio in test [3] is 5.5.
Take `CC(Oc1ccc(-c2cc3c([nH]2)c(=O)n(C)c(=O)n3C)cc1)C(=O)N1CCN(c2ccccc2)CC1` (stereo not drawn): the inhibitory constant (Ki) in test [1] is 20.4 nM. The compound also had a pKi in test [2] of 6.45. Further, in test [3], the Ratio came out at 17.4.
As to `Cn1c(=O)c2[nH]c(-c3ccc(OCC(=O)N4CCN(c5cccc(Cl)c5)CC4)cc3)cc2n(C)c1=O`, the pKi in test [1] is 8.52; in test [2], 6.81. In test [3], the Ratio stood at 55.
In the case of `CCCn1c(=O)c2[nH]c(-c3ccc(OCC(=O)N4CCN(c5c(Cl)cncc5Cl)CC4)cc3)cc2n(CCC)c1=O`, the Ki in test [1] was 7.59 nM. In test [2], this compound showed a pKi of 7.13. Also, the Ratio in test [3] came out at 9.8.
As to `Cn1c(=O)c2[nH]c(-c3ccc(OCC(=O)N4CCN(Cc5ccccc5)CC4)cc3)cc2n(C)c1=O`, in test [1], the Ki was 53.7 nM. This compound had a pKi in test [2] of 5.81. For the same compound, the Ratio in test [3] amounted to 28.8.
As to `CCCn1c(=O)c2[nH]c(-c3ccc(OCC(=O)N4CCN(c5ccccc5Cl)CC4)cc3)cc2n(C)c1=O`, the Ki in test [1] was 69.2 nM. The pKi in test [2] was 6.65. Besides, the Ratio in test [3] is 3.2.
Take `Cn1c(=O)c2[nH]c(-c3ccc(OCC(=O)N4CCN(c5ccc(C#N)cc5)CC4)cc3)cc2n(C)c1=O`: the Ki in test [1] is 6.31 nM. In test [2], this compound showed a negative logarithm of the Ki (pKi) of 6.45. In test [3], the Ratio came out at 56.
For the compound `CCCn1c(=O)c2[nH]c(-c3ccc(OCC(=O)N4CCC(O)(c5ccccc5)CC4)cc3)cc2n(CCC)c1=O`, in test [1], the Ki is 13.5 nM. For the same compound, the pKi in test [2] is 5.94. For the same compound, the Ratio in test [3] worked out at 85.1.
Take `Cn1c(=O)c2[nH]c(-c3ccc(OCC(=O)N4CCN(c5ccc(Br)cc5)CC4)cc3)cc2n(C)c1=O`: in test [1], the Ki is 3.47 nM. In test [2], this compound had a pKi of 6.94. Further, in test [3], the Ratio stood at 33.1.
In the case of `CCCn1c(=O)n(C)c(=O)c2[nH]c(-c3ccc(OCC(=O)N4CCN(c5cccc(Cl)c5)CC4)cc3)cc21`, in test [1], the Ki is 6.03 nM. Also, the pKi in test [2] is 6.32. The Ratio in test [3] is 79.
The corresponding values for `Cn1c(=O)c2[nH]c(-c3ccc(OCC(=O)N4CCN(c5ccc(C(F)(F)F)cc5)CC4)cc3)cc2n(C)c1=O` are 4.17 nM, 6.88 and 31.6.
With `Cn1c(=O)c2[nH]c(-c3ccc(OCC(=O)N4CCC(O)(c5ccc(Cl)cc5)CC4)cc3)cc2n(C)c1=O`, the Ki in test [1] is 2.88 nM. In addition, the pKi in test [2] is 6.49. For the same compound, the Ratio in test [3] was 112.
With `CCCn1c(=O)c2[nH]c(-c3ccc(OCC(=O)N4CCN(Cc5ccccc5)CC4)cc3)cc2n(CCC)c1=O`, the Ki in test [1] is 6.17 nM. Moreover, the pKi in test [2] was 6.59. The Ratio in test [3] amounted to 41.7.
Consider `CCCn1c(=O)c2[nH]c(-c3ccc(OCC(=O)N4CCN(c5ccccc5)CC4)cc3)cc2n(CCC)c1=O`, for which the Ki in test [1] is 4.79 nM. The compound also showed a pKi in test [2] of 6.79. Also, the Ratio in test [3] was 33.8.
Take `CC(Oc1ccc(-c2cc3c([nH]2)c(=O)n(C)c(=O)n3C)cc1)C(=O)N1CCN(c2ccc(Br)cc2)CC1` (stereo not drawn): in test [1], the Ki was 8.13 nM. The pKi in test [2] was 6.57. In addition, the Ratio in test [3] was determined as 26.
For `O=C(COc1ccc(-c2cc3c([nH]2)c(=O)n(CC2CC2)c(=O)n3CC2CC2)cc1)N1CCN(c2ccccc2)CC1`, in test [1], the Ki is 11.7 nM. This compound gave a pKi in test [2] of 7.31. The Ratio in test [3] was 4.2.
`CCCn1c(=O)c2[nH]c(-c3ccc(OCC(=O)N4CCN(c5ccccc5)CC4)cc3)cc2n(C)c1=O`: in test [1], the Ki is 13.2 nM. In test [2], the pKi is 6.50. Moreover, the Ratio in test [3] was found to be 24.
The corresponding values for `CN1CCN(C(=O)COc2ccc(-c3cc4c([nH]3)c(=O)n(C)c(=O)n4C)cc2)CC1` are 174 nM, 6.10 and 4.05.
In the case of `Cn1c(=O)c2[nH]c(-c3ccc(OCC(=O)N4CCN(c5nc6cc(Cl)ccc6s5)CC4)cc3)cc2n(C)c1=O`, in test [1], the Ki was 3.63 nM. In test [2], this compound showed a pKi of 6.74. Also, the Ratio in test [3] came to 50.1.
Taken in the same sequence, the figures for `COc1ccccc1N1CCN(C(=O)COc2ccc(-c3cc4c([nH]3)c(=O)n(C)c(=O)n4C)cc2)CC1` were 51.3 nM, 5.63 and 45.7.

The record behind these values is ChEMBL document CHEMBL1143979, “1-, 3- and 8-substituted-9-deazaxanthines as potent and selective antagonists at the human A2B adenosine receptor” (Bioorg Med Chem, 2008).
